Most compounds without a hit are left out; they make up all but 2% or so of the library.
T cell modulator: modulates CD8 T cell binding to vesicles | AID 2052 | hit rate 0.068% among 330,000 | 2C CD8+ T cell-vesicle binding, flow cytometry; stronger effect = lower value | response (vesicle binding), % at 7 µM;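 active = response, share of CD8 T cells binding vesicles, and their 90th percentile fluorescence all below set limits, cut at about 80% in these data, passing the limit was not always enough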;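 also: values below 100% mean blocked vesicle binding to the CD8+ T cells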
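Material: murine 2C transgenic CD8+ T lymphocytes / Also added: QL9-peptide-loaded Drosophila micro-vesicles bearing Ld, ICAM-1 and B7-1 / Schedule: binding step 1.5 h, 37 °C, antibody labelling 20 min, ice / Signal: flow cytometry, PE anti-B7-1 (FL2) versus Alexa647 anti-CD8 (FL8), PFA-fixed / Evaluation: percent CD8+ FL2 mean versus row control / Benchmarks: naked versus QL9-loaded vesicles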
NR2E3 ag-1: human photoreceptor-specific nuclear receptor agonism; CHO-S Gal4-NCOR/VP16-NR2E3 two-hybrid, luciferase; inhibition of corepressor binding, % at 3.98 µM; hit rate 0.35% among 360,000; AID 602229;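 active = inhibition above the mean of all tested compounds plus 3 SD, cut at about 70% in these data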;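 also: 0% = DMSO with NR2E3 transfected cells and 100% = cells lacking NR2E3 construct; higher means lower luciferase signal from less NR2E3 corepressor binding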
Target sequence (Q9Y5X4 whole entry, looked up, the tested form may be a part): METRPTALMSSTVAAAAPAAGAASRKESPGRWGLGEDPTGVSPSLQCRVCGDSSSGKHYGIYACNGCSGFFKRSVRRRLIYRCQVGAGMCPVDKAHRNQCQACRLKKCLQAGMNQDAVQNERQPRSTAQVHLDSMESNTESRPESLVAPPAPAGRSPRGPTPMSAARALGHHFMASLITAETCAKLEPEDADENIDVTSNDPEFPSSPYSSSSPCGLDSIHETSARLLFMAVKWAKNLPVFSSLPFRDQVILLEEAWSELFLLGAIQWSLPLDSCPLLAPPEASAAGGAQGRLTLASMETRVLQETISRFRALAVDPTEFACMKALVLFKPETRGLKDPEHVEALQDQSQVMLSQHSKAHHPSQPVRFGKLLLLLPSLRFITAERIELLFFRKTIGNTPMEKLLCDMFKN
NR2E3 ag-2: agonists of human nuclear receptor NR2E3; GST-NR2E3/biotin-RetCOR TR-FRET, 1536-well; Q9Y5X4; AID 2300; hit rate 0.12% among 320,000; inhibition of corepressor binding, % at 4.78 µM;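 active = percent inhibition above the cutoff of mean plus 3 SD of all tested compounds, set per screening campaign, cut at about 20% in these data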;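 also: 0% = DMSO wells and 100% = biotin wells as full block of FRET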
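Test system: GST-NR2E3 and biotin-RetCOR proteins | Quantity: 1.35 nM GST-tagged NR2E3 final | Medium: Tris pH 7.5 | Also added: 7 nM biotin-RetCOR | Dosing: Compound at 4.8 µM, single dose | Timing: 5 h at 4 °C | Detection: Time-resolved FRET | Read-out basis: Percent inhibition | Benchmarks: Biotin wells as high control, 0.6% DMSO wells as low control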
FXN GAA850 act: frataxin GAA850 promoter activation. HEK293 lucGAA850 FXN promoter luciferase reporter, 24 h; percent of 10 µM SAHA response. activation, % at 6 µM. hit rate 0.56% among 360,000. AID 540364;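 active = activation above the average of all compounds screened plus 3 SD, cutoff fixed separately per campaign, cut at about 7.5% in these data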;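 also: 0% = DMSO wells and 100% = 10 µM SAHA wells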
Myeloid diff MLP: compounds promoting myeloid differentiation | calls only at 10 µM | ER-HoxA9 myeloid progenitors, lysozyme-GFP differentiation, flow cytometry | hit rate 1% among 360,000 | AID 624256;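 active = normalized GFP-positive differentiation at or above the plate's own cutoff, the solvent-only control mean plus 3 SD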;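 also: cells exposed to compound for four days before flow analysis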
Myeloid diff CP1: myeloid differentiation induction; shares compounds with Myeloid diff MLP; ER-HoxA9 myeloid progenitors, GFP/Mac1 double-positive flow; calls only; hit rate 2% among 2,300; AID 651706;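 active = share of green or green-and-red cells above 9 and 9% in run 1 or 4 and 3% in run 2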
GFP autofluor: flagged as fluorescent in myeloid differentiation counter-screen. shares compounds with Myeloid diff MLP. ER-HoxA9 myeloid progenitors, no estrogen, GFP autofluorescence flow cytometry; vehicle wells 0%, positive control 100%. fluorescence response, % (concentration not given with the values). hit rate 7.4% among 2,300;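 active = over 5% cells positive for green fluorescent reporter, or over 2% positive for both it and APC stain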;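 also: range taken on the double positive population between DMSO and positive control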
* = called active by the depositor; i = inactive; ? = inconclusive; . = not tested or not shown; + = active, no number.

SMILES | T cell modulator | NR2E3 ag-1 | NR2E3 ag-2 | FXN GAA850 act | Myeloid diff MLP | Myeloid diff CP1 | GFP autofluor
Cc1cccc(Cn2c(=O)n(-c3ccc(CC(=O)NCc4ccco4)cc3)c(=O)c3sccc32)c1 | 214 | -1 | 2 | -3 | i | i | 0
CC1(C)CC(NC(=O)c2sc3cc(Cl)ccc3c2Cl)CC(C)(C)N1 | 359 | 2 | -3 | 1 | i | i | 0
Brc1ccc(-c2csc3[n+]2CCCCC3)cc1 | 393 | -7 | -2 | 2 | + | + | 0
Cc1oc(C(C)(C)C)cc1C(=O)NCc1ccc2c(c1)OCO2 | 538 | -13 | 2 | 0 | i | . | .
NNC(=O)c1ccc(COc2cccc3ccccc23)o1 | 180 | -15 | 3 | 3 | + | i | 0
NS(=O)(=O)c1ccc(NC(=O)CN2CCc3ccccc32)cc1 | 117 | 5 | 1 | 2 | i | . | .
COc1ccccc1COc1cccn2c(N(C)C(=O)CCC3CCCC3)c(C)nc12 | . | 13 | . | 1 | + | i | 0
CCc1nc2ccc(C(=O)Nc3cc(-c4ccccc4)ccc3OC)cn2c1N(C)Cc1nccs1 | . | 10 | . | -2 | + | i | 0
CCS(=O)(=O)Nc1ccc(-c2cc(-c3ccccc3)c3cc(C)ccc3n2)cc1 | 310 | 0 | -2 | 2 | i | i | 0
Cc1ccc(C)c(N(CC(=O)NC2CCCC2)C(=O)c2oc(C(C)(C)C)cc2C)c1 | 279 | 2 | -3 | -3 | i | i | 0
Cc1cc(C)c(S(=O)(=O)NC2CC(C)(C)NC(C)(C)C2)cc1C | 310 | 13 | 0 | -2 | + | i | 0
C/C(=N/NC(=O)c1cccc(C)c1)c1c(O)cc(C)oc1=O | 189 | -23 | -3 | 3 | i | i | 0
CCC(C)c1c(O)nc(SCC(=O)N2CCOCC2)[nH]c1=O (configuration not stated) | 319 | 34 | 3 | 2 | i | i | 0
O=C(OCc1ccc([N+](=O)[O-])cc1)c1cc(=O)c2ccccc2o1 | 167 | -19 | 2 | 3 | i | . | .
CC(C)(C)c1nnc(NC(=O)Nc2ccc(Cl)cc2)s1 | 275 | -27 | -4 | 3 | + | i | 0
COC(=O)[C@@]1(Sc2ccccc2)CC(=O)N[C@@H]1c1ccccc1 | . | -11 | . | . | i | . | .
CCCSc1nc(C)c2cc(C)cc(C)c2n1 | 318 | -23 | -1 | -1 | + | i | 0
CCOc1ccc(C(=O)NCC(=O)OCc2c(F)cccc2Cl)cc1 | 306 | 5 | 2 | 1 | i | . | .
CCCCn1nnnc1C1(C)CCC(=O)N1CCOc1ccccc1 (configuration not stated) | . | -1 | . | . | i | . | .
CS(=O)(=O)N1CCN(c2ccc(NC(=O)c3cc4ccccc4o3)cc2)CC1 | 98 | -36 | 2 | 2 | i | . | .
CC1=NN(c2nc(N)nc(/C(C#N)=C/c3ccc([N+](=O)[O-])o3)n2)C(C)(C)C1 | . | -3 | . | 5 | ? | . | .
CCOC(=O)c1c(C)c(C(=O)NCc2cccs2)c(C)n1C | 460 | 9 | 2 | 1 | i | i | 0
O=C(CSc1nc2ccccc2n1CC(=O)N1CCCC1)N1CCN(C(=O)c2ccco2)CC1 | 0 | 10 | -2 | 0 | i | i | 0
CC/C(=C1/C(=O)CC(C)(C)C(C(=O)OC)C1=O)N1CCCC1 (configuration not stated) | 656 | -2 | -3 | 1 | i | i | 0
O=C(NCC(c1cccs1)N1CCOCC1)c1ccc(OCc2ccccc2)cc1 (configuration not stated) | 458 | 10 | 0 | 1 | + | i | 0
